1 protein from ChEMBL document CHEMBL3804753, “Substituted quinolines as noncovalent proteasome inhibitors” (Bioorg Med Chem, 2016) can be followed below.

Compound in data set [1]: Cc1cc(C)c2cc(C3=CCCCC3)c(C)nc2c1
Kind of data set: Mixed type inhibition of human 20S proteasome chymotryptic-like activity using Suc-LLVY-AMC as substrate assessed as Vmax for substrate at 7 uM by Lineweaver-Burk plot analysis (reference value: 0.1959 to 0.2691 umol/min). The method, boiled down: (§1)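 Kinetics of CT-L activity of purified human 20S proteasome with Suc-LLVY-AMC substrate increased stepwise. Measured at five compound concentrations or vehicle, 37 °C. Fluorescence of released AMC gave rates.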

Compound in data set [2]: Cc1cc(C)c2cc(C3=CCCCC3)c(C)nc2c1
Kind of data set: Mixed type inhibition of human 20S proteasome chymotryptic-like activity using Suc-LLVY-AMC as substrate assessed as Vmax for substrate at 5 uM by Lineweaver-Burk plot analysis (reference value: 0.1959 to 0.2691 umol/min). The method, boiled down:
as §1

Compound in data set [3]: Cc1cc(C)c2cc(C3=CCCCC3)c(C)nc2c1
Nature of the data set: Mixed type inhibition of human 20S proteasome chymotryptic-like activity using Suc-LLVY-AMC as substrate assessed as Vmax for substrate at 6 uM by Lineweaver-Burk plot analysis (reference value: 0.1959 to 0.2691 umol/min). The method, boiled down: as §1

Compound in data set [4]: Cc1cc(C)c2cc(C3=CCCCC3)c(C)nc2c1
Nature of the data set: Mixed type inhibition of human 20S proteasome chymotryptic-like activity using Suc-LLVY-AMC as substrate assessed as Vmax for substrate at 9 uM by Lineweaver-Burk plot analysis (reference value: 0.1959 to 0.2691 umol/min). In outline:
as §1

Compound in data set [5]: Cc1cc(C)c2cc(C3=CCCCC3)c(C)nc2c1
Kind of data set: Mixed type inhibition of human 20S proteasome chymotryptic-like activity using Suc-LLVY-AMC as substrate assessed as Vmax for substrate at 10 uM by Lineweaver-Burk plot analysis (reference value: 0.1959 to 0.2691 umol/min ). In outline:
as §1

Compound in data set [6]: Cc1cc(C)c2cc(C3=CCCCC3)c(C)nc2c1
Kind of data set: Mixed type inhibition of human 20S proteasome chymotryptic-like activity using Suc-LLVY-AMC as substrate assessed as Vmax for substrate at 8 uM by Lineweaver-Burk plot analysis (reference value: 0.1959 to 0.2691 umol/min). In outline:
as §1

Compound in data set [7]: Cc1cc(C)c2cc(C3=CCCCC3)c(C)nc2c1
Kind of data set: Mixed type inhibition of human 20S proteasome chymotryptic-like activity using Suc-LLVY-AMC as substrate assessed as Vmax for substrate at 4 uM by Lineweaver-Burk plot analysis (reference value: 0.1959 to 0.2691 umol/min). In outline:
as §1

B1: Proteasome Macropain subunit MB1 (Homo sapiens), P28074 (protein)
chain: MALASVLERPLPVNQRGFFGLGGRADLLDLGPGSLSDGLSLAAPGWGVPEEPGIEMLHGTTTLAFKFRHGVIVAADSRATAGAYIASQTVKKVIEINPYLLGTMAGGAADCSFWERLLARQCRIYELRNKERISVAAASKLLANMVYQYKGMGLSMGTMICGWDKRGPGLYYVDSEGNRISGATFSVGSGSVYAYGVMDRGYSYDLEVEQAYDLARRAIYQATYRDAYSGGAVNLYHVREDGWIRVSSDNVADLHEKYSGSTP
What is called Vmax is the rate approached at saturating substrate. With B1, the Vmax came to 0.0674 µmol/min in data set [1]; 0.0924 µmol/min in data set [2]; 0.0703 µmol/min in data set [3]; 0.0466 µmol/min in data set [4]; 0.0329 µmol/min in data set [5]; 0.0587 µmol/min in data set [6]. Further, the Vmax in data set [7] came out at 0.0959 µmol/min.
